proCasp7 act: activates human procaspase-7, counter-screen for procaspase-3 activators | P55210 | recombinant procaspase-7, Ac-DEVD-pNA absorbance 405 nm; D23A/D198A/D206A triple mutant, cannot self-cleave; scale: DMSO 0, 5 µM enzyme 100 | activation, % at 8.5 µM | 330,000 compounds, 0.093% hits;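 active means percent activation above the screen-wide mean plus 3 SD, cut at about 25% in these data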
Target sequence (P55210 whole entry D23A/D198A/D206A): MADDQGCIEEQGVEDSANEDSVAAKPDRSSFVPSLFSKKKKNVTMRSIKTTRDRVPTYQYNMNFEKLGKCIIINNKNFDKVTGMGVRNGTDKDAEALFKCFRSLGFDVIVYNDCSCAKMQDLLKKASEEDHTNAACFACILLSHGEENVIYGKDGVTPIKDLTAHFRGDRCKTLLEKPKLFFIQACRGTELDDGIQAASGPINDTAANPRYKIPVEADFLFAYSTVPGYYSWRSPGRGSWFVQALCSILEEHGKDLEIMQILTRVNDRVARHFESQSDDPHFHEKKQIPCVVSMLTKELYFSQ
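Test system: Procaspase-7 triple mutant (PC-7 D3A). Also added: Ac-DEVD-pNA substrate, 400 µM as added. Schedule: 1 h enzyme–compound preincubation and 2 h substrate reaction, both 25 °C. Signal: p-Nitroaniline absorbance at 405 nm, read at 0 and 120 min. Control set: low DMSO alone, high DMSO plus 5 µM PC-7.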
GAA850 FXN act: increases GAA850 frataxin promoter reporter activity; HEK293 lucGAA850 FXN promoter luciferase reporter, 24 h; percent of 10 µM SAHA response; AID 540364; activation, % at 6 µM; 360,000 compounds, 0.56% hits;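 active means activation above the average of all compounds screened plus 3 SD, cutoff fixed separately per campaign, cut at about 7.5% in these data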;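 further: 0% = DMSO wells and 100% = 10 µM SAHA wells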
Hep lipid drop: modulators of hepatic lipid droplet formation; inhibition, % at 6.5 µM; 240,000 compounds, 0.4% hits; AML12 mouse hepatocytes, oleate lipid droplets, BODIPY imaging;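 active means lipid droplet intensity inhibited by at least 50%, with more than 500 cells counted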
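Test system: AML12 mouse liver cells; schedule: overnight exposure; technique: high-content imaging of BODIPY-stained droplets and DAPI nuclei; read-out: % inhibition of corrected integrated BODIPY droplet signal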
p-CIP stab down: compounds decreasing mouse p/CIP protein stability; decrease of EGFP signal, % at 10 µM; 290,000 compounds, 0.01% hits; Q05BA5; F442A p/CIP-EGFP cells, EGFP fluorescence, 16 h;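 active means EGFP signal decrease of at least 30% at 10 µM or well 3 SD below plate mean, unless failing retest; inactive means the rest, including hits failing retest or dose response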
procasp3 activ: activators of human procaspase-3; P42574; recombinant procaspase-3 D3A, Ac-DEVD-pNA absorbance 405 nm; activation, % at 8.5 µM; 330,000 compounds, 0.11% hits;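 active means activation above the mean of all tested compounds plus 3 SD, cut at about 21% in these data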;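 further: 0% = DMSO alone and 100% = DMSO wells spiked with extra 5 µM PC-3 D3A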
Target sequence (P42574 whole entry D9A/D28A/D175A): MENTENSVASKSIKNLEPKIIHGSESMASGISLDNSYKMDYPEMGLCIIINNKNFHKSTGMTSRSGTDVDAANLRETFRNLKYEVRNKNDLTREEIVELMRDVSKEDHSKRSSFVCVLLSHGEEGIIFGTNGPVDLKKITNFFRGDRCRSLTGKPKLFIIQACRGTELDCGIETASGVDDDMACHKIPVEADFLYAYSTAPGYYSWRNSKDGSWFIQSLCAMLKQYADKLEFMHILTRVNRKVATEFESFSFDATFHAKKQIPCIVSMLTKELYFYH
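Assay system: Autoprocessing-dead procaspase-3 D3A mutant enzyme; also added: Ac-DEVD-pNA; doses: one concentration, 8.5 µM nominal, 0.8% DMSO; times: 1 h compound preincubation, 2 h substrate hydrolysis at 25 °C; technique: 405 nm absorbance of p-nitroaniline, reads at 0 and 120 min; measure: % activation between DMSO and enzyme-spiked controls; repeats: single replicate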
Rce1 inh: blocks yeast Ras-converting enzyme | 290,000 compounds, 0.27% hits | Q03530 | calls only | yeast membranes, quenched prenylated peptide cleavage fluorescence;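 active means fall in fluorescence gain of 50% or more versus controls, with final raw signal at or below 3038400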;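 further: plate controls were neutral control wells for no effect and wells lacking membranes for full effect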
Lipid drop inh: hepatic lipid droplet formation inhibition, confirmed; shares compounds with Hep lipid drop; AML12 mouse hepatocytes, BODIPY lipid droplet imaging; droplets induced with 100 µM oleic acid; inhibition, % at 5.2 µM; 870 compounds, 65% hits;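 active means inhibition of lipid droplet metric at least 50%, with more than 300 cells in each of four replicates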;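 further: plate controls were DMSO with oleic acid for no effect and 5 µM Triacsin-C for full effect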
AML12 cytotox: counter-screen for cytotoxicity in AML12 mouse hepatocytes | shares compounds with Hep lipid drop | DAPI nuclear morphology cytotoxicity imaging; hits give high values; cells fed 100 µM oleate overnight | z-score at 5 µM | 870 compounds, 3% hits | AID 463200; in the data active means z-score above about 6.3;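 further: compound exposure lasted overnight at 37 °C before fixation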
AML12 tox conf: confirmation of cytotoxicity in AML12 mouse hepatocytes; cytotoxicity, % at 50 µM; shares compounds with Hep lipid drop; 530 tested, under 10 active; AML12 mouse hepatocyte viability, ATP luminescence; cells loaded with 100 µM oleic acid; AID 463219;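 active means cytotoxicity above 50% in each of four replicates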;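 further: compound exposure lasted overnight at 37 °C before the ATP read; 0% = DMSO-treated cells and 100% = wells with no cells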
Numbers without * were called inactive; i = inactive; . = no result given. Rows were chosen to be rich in hits. Some 1.2% of all compounds tested hit in one or more screens of this group.

SMILES | proCasp7 act | GAA850 FXN act | Hep lipid drop | p-CIP stab down | procasp3 activ | Rce1 inh | Lipid drop inh | AML12 cytotox | AML12 tox conf
O=C(O)c1ccc2c(c1)SC1=NS(=O)(=O)CCN12 | -4.6 | -0.2 | -7.2 | 3.9 | -1.5 | i | . | . | .
Cc1ccccc1N/C(=N/S(=O)(=O)c1ccccc1)c1ccc(F)cc1 | 5.5 | 0.7 | 54.4* | -2.7 | 6.2 | i | -10.0 | 0.382 | .
CCN(CC)C(=O)c1nc(-c2cccc3ccccc23)no1 | . | 4.1 | . | . | . | . | . | . | .
Cc1cccc(NC(=O)Cc2coc3ccc4ccccc4c23)n1 | 4.8 | -4.4 | 57.4* | -31.3 | -0.6 | i | 87.8* | -0.14 | 13.8
Cc1cccc(N2CCN(C(=O)COc3noc4nc(C)cc(C)c34)CC2C)c1 (centres undefined) | . | -0.3 | . | . | . | . | . | . | .
O=C(N/C(=C\c1ccc(F)cc1)C(=O)N1CCOCC1)c1ccccc1 | 7.5 | -1.3 | -2.4 | 3.2 | 2.4 | i | . | . | .
N#CC1=C(c2ccccc2)/C(=C/c2ccccc2)OC1=O | 3.3 | 4.1 | 6.8 | -1.7 | -8.4 | i | . | . | .
O=C1c2ccccc2C(=O)c2c(Nc3ccc(CCO)cc3)ccc(O)c21 | 6.5 | 1.6 | 113.1* | 10.3 | -7.0 | i | 114.7* | 0.442 | .
CCOc1ccccc1NC(=O)CSCC(=O)Nc1ccccc1 | 10.5 | 0.9 | 57.3* | 7.1 | -4.3 | i | 96.0* | 1.44 | 2.4
CCOC(=O)N(C)C[C@@H]1OCc2ccccc2-c2c(n(C)c3ccccc23)C(=O)N([C@H](C)CO)C[C@H]1C | . | -1.6 | . | . | . | . | . | . | .
CS(=O)(=O)Nc1ccc(C(=O)Nc2ccccc2C(=O)NCc2ccco2)cc1 | 9.9 | -0.7 | 56.6* | 9.8 | -4.6 | i | -2.8 | -0.513 | .
O=[N+]([O-])c1ccccc1Oc1ccc(S(=O)(=O)N2CCOCC2)cc1 | 0.3 | 0.4 | . | . | 1.1 | . | . | . | .
COC(=O)c1cc(-c2ccc(OC)cc2)nc2nc(SC)[nH]c(=O)c12 | -1.1 | 0.4 | 66.6* | -12.0 | -1.1 | i | 26.8 | -0.771 | .
CCOc1ccc(CCNC(=O)CS(=O)Cc2nc(-c3ccc(OC)c(OC)c3)oc2C)cc1OCC (centres undefined) | -13.0 | 1.4 | 57.8* | -6.4 | -3.7 | i | 73.6* | -0.341 | 17.2
CCCCc1cc(=O)oc2cc(OC(C)C(=O)NCCN3CCOCC3)c(Cl)cc12 (centres undefined) | -1.9 | 2.7 | -17.5 | 4.0 | -0.1 | i | . | . | .
CCCN1CCN(C(=O)c2ccc(CS(=O)c3ccc(Br)cc3)o2)CC1 (centres undefined) | . | 0.6 | . | . | . | . | . | . | .
COc1ccccc1N1CCN(C(=O)COc2ccc(S(=O)(=O)NC(C)(C)C)cc2)CC1 | 1.9 | . | 64.1* | -11.6 | 6.2 | i | 85.3* | -0.116 | .
COc1ccc(-c2[nH]c(-c3ccccc3)nc2SCC(=O)Nc2nccs2)cc1 | 0.5 | 0.0 | -99.9 | -7.3 | 3.5 | . | . | . | .
CC1CCCCC12NC(=O)N(CC(=O)NCCc1ccccc1)C2=O (centres undefined) | 1.1 | -0.6 | . | . | -3.9 | . | . | . | .
CCCNC(=O)c1ccccc1NC(=O)Cc1ccc(OC)c(S(=O)(=O)N2CCOCC2)c1 | 8.6 | -0.5 | . | . | 3.1 | i | . | . | .
Cc1ccc(-n2nc3c(=O)n(C(C)C(=O)NCCC4=CCCCC4)nc(C)c3c2C)cc1 (centres undefined) | 3.8 | -4.0 | 58.3* | -40.8 | 5.4 | i | 83.1* | -1.51 | 17.5
COc1ccccc1-c1ccc2c(c1)C(C)(Cc1ccc(Cl)cc1)C(=O)N2 (centres undefined) | . | 2.0 | . | . | . | . | . | . | .
COc1ccc(C2CC(C(F)(F)F)n3ncc(C(=O)O)c3N2)cc1OC (centres undefined) | -0.6 | 4.0 | . | -4.7 | 2.5 | i | . | . | .
CCC(C(=O)NCCc1ccccc1OC)n1nc(C)c2c(C)n(-c3ccccc3)nc2c1=O (centres undefined) | -6.8 | -1.8 | 57.3* | -8.2 | -0.5 | i | 82.3* | -0.723 | 13.8

Screening results as filed in PubChem BioAssay.
